Published values pooled from the literature.
Compare with care: the assays were run in different laboratories.
Sialidase-2: Sialidase-2 (Homo sapiens, UniProt Q9Y3R4)
ACHE: Acetylcholinesterase (ACHE, Homo sapiens, UniProt P22303)
FABP4: Fatty acid-binding protein, adipocyte (FABP4, Homo sapiens, UniProt P15090)

CCCCCc1cn([C@H]2[C@H]([C@H](O)[C@H](O)CO)OC(C(=O)O)=C[C@@H]2O)nn1
IC50 (Sialidase-2; enzyme activity, inhibitor): > 500 µM

Cc1cccc(C=Nc2ccc(SCc3cc(=O)c(O)co3)cc2)c1
IC50 (ACHE; enzyme activity, inhibitor, Ellman): 5.66 µM

CCN[C@H]1[C@H]([C@H](O)[C@H](O)CO)OC(C(=O)O)=C[C@@H]1O
IC50 (Sialidase-2; enzyme activity, inhibitor): > 500 µM

C=CCc1ccc(O)c(-c2cc(CC=C)ccc2O)c1
IC50 (Dipeptidyl peptidase 4 (DPP4, Homo sapiens, UniProt P27487); enzyme activity, inhibitor, fluorescence): > 100 µM

O=C(O)C1=C[C@H](O)[C@@H](n2cc(-c3ccc(-c4ccccc4)cc3)nn2)[C@H]([C@H](O)[C@H](O)CO)O1
IC50 (Sialidase-2; enzyme activity, inhibitor): 270 µM

O=C(O)C(F)(F)C(F)(F)C(F)(F)F
IC50 (FABP4; ligand displacement, fluorescence; pH 7.5): 2840 µM

CC(C)(C)c1ccc(C=Nc2ccc(SCc3cc(=O)c(O)co3)cc2)cc1
IC50 (ACHE; enzyme activity, inhibitor, Ellman): 17.4 µM

CC(=O)N(C)[C@H]1[C@H]([C@H](O)[C@H](O)CO)OC(C(=O)O)=C[C@@H]1O
IC50 (Sialidase-2; enzyme activity, inhibitor): > 500 µM

COC(=O)[C@H](C)NC(=O)COc1c(NC(C)=O)cc(-c2nc3ccccc3s2)cc1OC
IC50 (ACHE; enzyme activity, inhibitor, Ellman): > 280 µM

CC(C)Cc1cn([C@H]2[C@H]([C@H](O)[C@H](O)CO)OC(C(=O)O)=C[C@@H]2O)nn1
IC50 (Sialidase-2; enzyme activity, inhibitor): 1.4 µM

Cc1ccc(C=Nc2ccc(SCc3cc(=O)c(O)co3)cc2)cc1
IC50 (ACHE; enzyme activity, inhibitor, Ellman): 6.53 µM

CC(=O)c1c(C)c2cnc(Nc3ccc(C4CCN(CCS(C)(=O)=O)CC4)cn3)nc2n(C2CCCC2)c1=O
IC50 (Cyclin-dependent kinase 9 (CDK9, Homo sapiens, UniProt P50750); enzyme activity, inhibitor, mobility shift): > 0.75 µM

O=C(O)C(F)(F)C(F)(F)C(F)(F)C(F)(F)C(F)(F)C(F)(F)C(F)(F)F
IC50 (FABP4; ligand displacement, fluorescence; pH 7.5): 4.67 µM

O=c1cc(CSc2ccc(N=Cc3ccccc3C(F)(F)F)cc2)occ1O
IC50 (ACHE; enzyme activity, inhibitor, Ellman): 8.05 µM

C1CO1.C=O.CC(C)(C)CC(C)(C)c1ccc(O)cc1
IC50 (Mitogen-activated protein kinase 3 (MAPK3, Homo sapiens, UniProt P27361); enzyme activity, inhibitor, ADP detection): 91.9 µM

CC(C)(C)c1cccc(C=Nc2ccc(SCc3cc(=O)c(O)co3)cc2)c1
IC50 (ACHE; enzyme activity, inhibitor, Ellman): 6.45 µM

CCOC(=O)c1ccc(OC(=O)CCCCCN=C(N)N)cc1
IC50 (Tryptase beta-2 (TPSB2, Homo sapiens, UniProt P20231); enzyme activity, inhibitor): 0.00428 µM

CC(C)C[C@H](NC(=O)[C@H](CO)NC(=O)[C@@H](NC(=O)[C@@H]1CCCN1C(=O)[C@@H](N)CCCCN)C(C)C)C(=O)N[C@@H](CO)C(=O)N[C@@H](Cc1ccc(O)cc1)C(=O)N[C@@H](CCCNC(=N)N)C(=O)NCC(=O)NCC(=O)N[C@H](CC(C)C)C(=O)NCC(=O)N[C@H](C)C(=O)N[C@H](CO)C(=O)N[C@H](Cc1c[nH]c2ccccc12)C(=O)N[C@H](Cc1c[nH]cn1)C(=O)N[C@H](CCCNC(=N)N)C(=O)N[C@@H](Cc1ccc2ccccc2c1)C(=O)N[C@@H](CCCNC(=N)N)C(=O)N[C@@H](CCCNC(=N)N)C(N)=O
IC50 (C-X-C chemokine receptor type 4 (CXCR4, Homo sapiens, UniProt P61073); ligand displacement in cells, fluorescence): 0.76 µM

O=c1cc(CSc2ccc(N=Cc3ccccc3)cc2)occ1O
IC50 (ACHE; enzyme activity, inhibitor, Ellman): 8.26 µM

NS(=O)(=O)C(F)(F)C(F)(F)C(F)(F)C(F)(F)C(F)(F)C(F)(F)C(F)(F)C(F)(F)F
IC50 (FABP4; ligand displacement, fluorescence; pH 7.5): 17 µM

COc1ccc(CCCCC(=O)C(F)(F)C(F)(F)F)cc1
IC50 (Phospholipase A2 group V (PLA2G5, Homo sapiens, UniProt P39877); enzyme activity, inhibitor): 44.5 µM

COC(=O)[C@@H](NC(=O)COc1c(NC(C)=O)cc(-c2nc3ccccc3s2)cc1OC)C(C)C
IC50 (ACHE; enzyme activity, inhibitor, Ellman): > 264 µM

O=c1cc(CSc2ccc(N=Cc3ccc(C(F)(F)F)cc3)cc2)occ1O
IC50 (ACHE; enzyme activity, inhibitor, Ellman): 13.3 µM

CCCCCC(=O)N[C@H]1[C@H]([C@H](O)[C@H](O)CO)OC(C(=O)O)=C[C@@H]1O
IC50 (Sialidase-2; enzyme activity, inhibitor): 8 µM

O=C(O)C(F)(F)C(F)(F)C(F)(F)C(F)(F)C(F)(F)C(F)(F)C(F)(F)C(F)(F)C(F)(F)F
IC50 (FABP4; ligand displacement, fluorescence; pH 7.5): 3.54 µM

CC(C)CNC(=O)N[C@H]1[C@H]([C@H](O)[C@H](O)CO)OC(C(=O)O)=C[C@@H]1O
IC50 (Sialidase-2; enzyme activity, inhibitor): 30 µM

COc1ccc(C=Nc2ccc(SCc3cc(=O)c(O)co3)cc2)cc1
IC50 (ACHE; enzyme activity, inhibitor, Ellman): 20.5 µM

O=C(O)C1=C[C@H](O)[C@@H](NCc2ccc(-c3ccccc3)cc2)[C@H]([C@H](O)[C@H](O)CO)O1
IC50 (Sialidase-2; enzyme activity, inhibitor): 230 µM

COC(=O)CNC(=O)COc1c(NC(C)=O)cc(-c2nc3ccccc3s2)cc1OC
IC50 (ACHE; enzyme activity, inhibitor, Ellman): > 289 µM
